# Test results from ChEMBL document CHEMBL4513216, “Probing the Open Global Health Chemical Diversity Library for Multistage-Active Starting Points for Next-Generation Antimalarials” (ACS Infect Dis, 2020).
# Assay: Toxicity liver stage against HepG2, at 10uM
# Type: cell-based
# Design: test concentration 10 uM, cell line HepG2-A16-CD81EGFP
# Details: human, HepG2-A16-CD81EGFP cells; read-out: INHIBITION
# In short: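 Uninfected HepG2-A16-CD81EGFP cells, 3 × 10^3 per well, 1536-well, plated on prespotted compound at 10 μM final, parasite-free screening media added to match infected plates; puromycin 10 μM positive, DMSO 0.5% negative; run in parallel with 48 h PbLuc assay at 37 °C, 5% CO2; viability by CellTiter-Glo luminescence, normalized to controls.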
row,SMILES,cytotoxicity at 10 µM [%]
1,CC(=O)c1cc(C(=O)N2CC[C@H]3CC[C@@H](C2)N3C)c(=O)[nH]c1C,11.4
2,Cc1csc(NC(=O)C2CCN(Cc3cccc4c3OCCO4)CC2)n1,-17.9
3,Cc1nnc(CN(C)C2CCN(CCc3ccccn3)CC2)o1,1.04
4,CN(Cc1cccnc1)C[C@@H]1OC[C@H]2CN(Cc3ccoc3)CC[C@H]21,-137
5,COCCNc1nc(N2CCCC2)nc2nccnc12,0.649
6,CCc1ncc2c(n1)CN(C(=O)CCCc1ccc(OC)cc1)C2,-7.32
7,O=C(c1cc(-n2cnnn2)ccc1Cl)N1CCOCC1,6.22
8,CCC(CC)CN1C[C@@H]2OCCN(Cc3cnn(C)c3)[C@@H]2C1,-144
9,Cc1ccc(OCC(=O)Nc2ccc(S(C)(=O)=O)cc2)cc1C,-2.4
10,Cn1cc(CNCCc2cccnc2)c(-c2cccnc2)n1,9.37
11,CCn1cc2c(n1)C(COCC1CC1)CN(c1ccc(C)nn1)C2 (stereo not given),12.8
12,Cc1nnc2n1CC(CNc1cnc3ccccc3n1)CC2 (stereo not given),-41.5
13,CN(C)C(=O)[C@H]1C[C@@H]2CCN(Cc3ccoc3)C[C@@H]2O1,-99.7
14,Cc1ccc(C(O)CNC(=O)Nc2cc(C)nn2C)cc1 (stereo not given),-13.3
15,CC(CNC(=O)c1ccc(=O)[nH]n1)N1CCc2ccccc21 (stereo not given),-8.93
16,Cn1cccc1CNC(=O)N(CCO)C1CCCc2ccccc21 (stereo not given),-7.45
17,O=C(NCC1CCS(=O)(=O)C1)Nc1ccccn1 (stereo not given),1.54
18,CS(=O)(=O)NCC1CCCN(c2ccc(C(F)(F)F)cn2)C1 (stereo not given),-17.3
19,c1cnc(NC[C@@H]2CCC[C@@H]3CN(Cc4csnn4)C[C@@H]32)nc1,-126
20,Cc1ccccc1-n1c(C)cc(C(=O)N2CCn3c(C)nnc3C2)c1C,-8.51
21,CC(c1cc(O)nc(NC2CCCC2)n1)n1ncc2ccccc2c1=O (stereo not given),22.9
22,CCC(=O)NCCNC(=O)c1nn(C)c(C)c1Cl,5.05

row,SMILES,cytotoxicity at 10 µM [%]
1,CC(=O)CCC(=O)N1CCC2(CC1)N=C(CCC(C)C)NC2=O,-7.14
2,COc1ccc(Cn2cc(C(=O)N(C)Cc3cnccn3)nn2)cc1,9.81
3,Cc1cc(-c2cccnc2)nc(C2CCCN2S(C)(=O)=O)n1 (stereo not given),4.36
4,O=C(c1cscn1)N1CCC2(CN(Cc3nccs3)C2)C1,-72.6
5,O=C(O)C(c1ccc2c(c1)OCO2)N1CCC(O)(c2cccnc2)CC1 (stereo not given),19.7
6,Cc1cccc(CN2C(=O)CCC23CCN(Cc2ccoc2)CC3)n1,2.82
7,CC(C)Cc1cc(CC2(NCc3ccco3)COC2)no1,6.25
8,CCC(C)(CO)NC(=O)Nc1cc2c(cc1SC)OCCO2 (stereo not given),-10.5
9,O=C1[C@H]2CN(c3ncccn3)C[C@H]2CN1Cc1ccncc1,-12.1
10,O=C(Nc1cccc(CN2CCC(CO)CC2)c1)c1cc(Cl)c[nH]1,-150
11,CN1CCN(C2CCOCC2)CC12CCC(=O)N(CC1CC1)CC2 (stereo not given),-1.93
12,CC(C)OCCCNC(=O)c1c(-n2cnnn2)sc2c1CCCC2,11.9
13,CCN(Cc1noc(C)n1)C(=O)C(c1ccccc1C)N(C)C (stereo not given),1.89
14,CC(C)(C)OC(=O)N1CCC[C@H](NCc2cc[nH]c2)C1,1.05
15,Cc1ccc(C(=O)N2CCC3(CCN(c4ccsc4)C3=O)C2)cn1 (stereo not given),-127
16,Cc1nccn1-c1ccc(N2CCC(NC(C)C(C)C)CC2)cc1 (stereo not given),-7.33
17,CCN1CCCC(C)(C(=O)NCCc2nnc(C)[nH]2)C1 (stereo not given),1.1
18,O=C(NCC(O)COc1cccc(F)c1)c1ccoc1 (stereo not given),-2.56
19,Fc1ccc(CN2CCCC(Cn3cncn3)C2)c2ncccc12 (stereo not given),-12.4
20,O=C(c1ccoc1)N1CCC2(C1)CN(c1ncc(F)cn1)C2,-0.472
21,Cc1n[nH]c(C)c1Sc1ccccc1NC(=O)N1CCOCC1,4.63
22,Cc1noc(CCCC(=O)Nc2cc(C(F)(F)F)c[nH]c2=O)n1,-10.8

row,SMILES,cytotoxicity at 10 µM [%]
1,Cc1ccc(CN(C)C(=O)NCC(C)(C)S(C)(=O)=O)s1,15.6
2,CN1CC2(CCN(C(=O)c3cn4cccnc4n3)CC2)CC1=O,-7.72
3,CC1(C)CNC(=O)c2nc(C3CCCN(C(=O)C4CC4)C3)[nH]c2C1 (stereo not given),3.74
4,CC1CCN(C(=O)NCCc2cc(F)ccc2F)C1 (stereo not given),0.154
5,O=C(c1ccnnc1)N1C[C@@H](OCC2CCOCC2)[C@H]2OCCC[C@H]21,-4.66
6,Cc1ccc(C(=O)N(C)Cc2ccc(Br)o2)c(=O)[nH]1,8.6
7,CCN(CC)c1ccc(NC(=O)N2CCc3sccc3C2)cn1,-5
8,CC(c1ncc(C(C)(C)C)o1)N1CCN(Cc2ccc(Cl)s2)CC1 (stereo not given),-1.21
9,CNC(=O)C1(c2cnccn2)CCCN1C(=O)c1ccccn1 (stereo not given),10.1
10,CCNC(=O)Cc1n[nH]c(-c2cncc(Br)c2)n1,1.2
11,COC(=O)CCc1c(C)nn(-c2nc(C)cc(=O)[nH]2)c1C,9.22
12,CN(C)CCn1c([C@@H]2CCCO2)cc2cccnc21,-25.4
13,CC(=O)Nc1ccc(C(=O)Nc2cnc3n2CCCC3)cc1C,0.271
14,CCC(C)C(=O)N(C)Cc1cc(F)ccc1N1CCC(OC)CC1 (stereo not given),-5.41
15,Cc1cc(C)n(CCCC(=O)N2CCc3ncc(Cl)cc3C2)n1,-25.3
16,Cc1noc(C(C)N2CCN(Cc3cccc(C#N)c3)CC2)n1 (stereo not given),-5.72
17,O=C1CC2(CCN(Cc3ccccn3)C2)CN1c1cccnc1 (stereo not given),-8.75
18,COc1ccc(Nc2nc(N)c(C(C)=O)s2)cc1OC,1.8
19,Cc1occc1C(=O)N1C[C@@H]2OCCN(C(C)C)[C@@H]2C1,-73.4
20,CSCC(=O)N1CCCN(c2ccncc2C)CC1,-6.09
21,CCC(Nc1nnnn1-c1ccccc1)C(=O)NC1CCSCC1 (stereo not given),-16
22,Cc1nsc(NC2CC(=O)N(C(C)(C)C)C2)n1 (stereo not given),-8.52

row,SMILES,cytotoxicity at 10 µM [%]
1,COc1cc(CN2CCN(CC3CC3)[C@@H]3CS(=O)(=O)C[C@@H]32)cc(OC)c1,1.41
2,Cc1csc(N2CCCN(C(=O)C(C(C)C)n3cncn3)CC2)n1 (stereo not given),-7.71
3,NC(=O)c1ccc(C2CN(Cc3ccc(F)cc3)CCO2)nc1 (stereo not given),18.6
4,O=C(NCC(O)c1ccccc1C(F)(F)F)c1cccnc1 (stereo not given),-2.9
5,O=C(C1CCC1)N1CCCC(c2cccc(-n3ccnc3)n2)C1 (stereo not given),-1.28
6,c1ccc(-c2cnc(CN3CCn4c(nnc4C4CC4)C3)o2)cc1,-7.67
7,Cc1cc(C(F)(F)F)nc(CCNC(C)Cn2ccnc2)n1 (stereo not given),4.21
8,COc1ccc(C(CC(=O)O)NC(=O)CCc2cccs2)cc1OC (stereo not given),-6.33
9,COc1c(C2CCCN2Cc2noc(C)n2)c(C)nn1C (stereo not given),-12.5
10,COc1ccc(C(=O)C2CCCN(c3cc(N)ncn3)C2)c(C)c1 (stereo not given),5.31
11,Cc1nc2ccccc2nc1NCc1cccc(OCC2CCCO2)c1 (stereo not given),44.3
12,O=C(Cc1ccc(F)cc1Cl)N1C[C@@H](CN2CCC(O)CC2)[C@@H](CO)C1,9.32
13,COc1cccc2c(=O)n(Cc3ccnc(C)c3)cnc12,-0.0198
14,CNC(=O)C1CN(C(=O)c2ccncc2)CCN(S(C)(=O)=O)C1 (stereo not given),6.67
15,Cc1nc(CN2CCN(C(=O)COc3c(C)ccc(C)c3C)CC2)no1,-1.4
16,c1cnc(NC[C@H]2OC[C@@H]3CCN(Cc4cccnc4)C[C@@H]32)nc1,-3.12
17,CNC(=O)c1nc(CC(=O)Nc2ccc3cc[nH]c3c2)no1,7.98
18,Cc1ccc(C(C)N(C)Cc2nc3c(cnn3C)c(=O)[nH]2)c(C)c1 (stereo not given),-12.4
19,Fc1cccc(CN2CCC(c3cc4ncccc4cn3)CC2)c1F,-7.62
20,Cc1ccc(CCC(=O)N2CCOCC2)cc1Cl,12.3
21,COC(=O)C(O)C1CCN(CCc2ccc(C)cc2)CC1 (stereo not given),15.2
22,CCC(=O)N1CCC2(COCc3c(C)nc(N(C)C)nc32)C1 (stereo not given),-31.5

row,SMILES,cytotoxicity at 10 µM [%]
1,CN(C)c1nc2ncc(Cl)cc2cc1C#N,9.54
2,Cc1cc(-c2cc(S(=O)(=O)N3C[C@H](C4CC4)[C@@H](N)C3)c(C)s2)[nH]n1,2.47
3,Cn1cccc1C(=O)N1CCC2(CC1)COC(COc1ccccn1)C2 (stereo not given),1.48
4,CN(C)C1COC2(CCN(Cc3ccc4c(c3)OCO4)CC2)C1 (stereo not given),-5.19
5,CC(Cc1ccco1)NC(=O)CCn1cccn1 (stereo not given),-6.19
6,Cc1n[nH]c(C)c1CC(=O)N1CCC(O)(CN2CCOCC2)C1 (stereo not given),3.1
7,O=c1oc(-c2ccc(F)cc2)nn1CN1CCCCC1,-4.35
8,CCn1nc(C)cc1S(=O)(=O)N1CCC2(CC(=O)NC2=O)C1 (stereo not given),0.0942
9,O=S(=O)(Nc1cnn(C2CCOCC2)c1)c1c(F)cccc1F,13.9
10,Cc1cnn(CC2CCCN2Cc2cc(C)on2)c1 (stereo not given),-8.51
11,CC(C)N1CCC(NC(=O)NCc2cccnc2)C1 (stereo not given),7.67
12,COc1cccc(CC(=O)NC2CCCc3cn[nH]c32)c1 (stereo not given),12.5
13,Cc1nc(C)n(CCNC(=O)C(C)n2ccnc2C(C)C)n1 (stereo not given),-6.57
14,CNC(=O)CNC(=O)CC1C(=O)NCCN1Cc1ccccc1C (stereo not given),-2.88
15,Cn1nc(C(C)(C)C)cc1NC(=O)Cn1ccccc1=O,-10.5
16,CN(C)C(=O)c1cn2cc(-c3ccccc3Cl)n(CC3CC3)c(=O)c2n1,-1.43
17,Cc1cc2c(cc1C(=O)N1CCC3(CC(=O)NC3=O)C1)OCCO2 (stereo not given),7.15
18,O=C(c1cncc(NCC2COc3ccccc3C2)n1)N1CCCCC1 (stereo not given),1.64
19,O=C(Cc1ccccn1)N1CCN2C[C@H](Oc3cccc(F)c3)C[C@H]2C1,3.94
20,Cc1noc([C@@H]2C[C@H]3OCC[C@H]3N(C(C)C)C2)n1,-125
21,O=C1CC(NS(=O)(=O)c2cccc(F)c2)CN1 (stereo not given),-5.89
22,CC(C)COC(C)C(=O)N1CCCCCC1 (stereo not given),1.31
